Experimental data of several laboratories.
Lines come from different studies, so protocols differ.
Observed: cell growth or viability

Cc1cc2c(C(N)=O)cccc2n1-c1nc2c(c(OCc3ccccc3)n1)CCCN2
IC50 (RPMI-8226; ATP luminescence; 72 h): 4.5 µM

COc1cccc(CNc2ccc(C(=O)O)cc2)c1O
IC50 (NCI-H69; resazurin; 72 h): > 100 µM

CC(C)(C)c1cnc(CSc2cnc(NC(=O)C3CCN(C(=O)CCCCCN4Cc5cc6c(cc5C4)C(=O)N(C4CCC(=O)NC4=O)C6=O)CC3)s2)o1 (centres unmarked)
IC50 (TC-71; MTT; 72 h): 0.00471 µM

COc1cccc(CNc2ccc(C(=O)O)cc2)c1OC
IC50 (NCI-H69; resazurin; 72 h): > 100 µM

CC(C)(C)c1cnc(CSc2cnc(NC(=O)C3CCNCC3)s2)o1
IC50 (TC-71; MTT; 72 h): 0.0489 µM

O=C(O)c1ccc(NCc2ccc(Cl)cc2)cc1
IC50 (NCI-H69; resazurin; 72 h): > 100 µM

CONC(=O)c1cccc2c1cc(C)n2-c1nc2c(c(NCc3ccccc3)n1)CCCN2
IC50 (RPMI-8226; ATP luminescence; 72 h): 0.5 µM

O=C1CCCC2=C1C(c1c(C(=O)O)[nH]c3ccccc13)c1c(ccc3ccccc13)O2 (centres unmarked)
IC50 (3T3-L1; MTT; 72 h): 24.1 µg/mL

Cc1cc2c(C(N)=O)cccc2n1-c1nc2c(c(NCc3cccc(O)c3)n1)CCCN2
IC50 (RPMI-8226; ATP luminescence; 72 h): 0.3 µM

CC(C)(C)c1cnc(CSc2cnc(NC(=O)C3CCN(C(=O)CCCCCCN4Cc5cc6c(cc5C4)C(=O)N(C4CCC(=O)NC4=O)C6=O)CC3)s2)o1 (centres unmarked)
IC50 (TC-71; MTT; 72 h): 0.00958 µM

O=C(O)c1ccc(NCc2cccc(C(F)(F)F)c2)cc1
IC50 (NCI-H69; resazurin; 72 h): > 100 µM

Cc1cc2c(C(N)=O)cccc2n1-c1nc2c(c(NCc3ccccc3O)n1)CCCN2
IC50 (RPMI-8226; ATP luminescence; 72 h): 9.8 µM

O=C(O)c1ccc(NCc2cccc([N+](=O)[O-])c2)cc1
IC50 (NCI-H69; resazurin; 72 h): > 100 µM

CC(C)(C)c1cnc(CSc2cnc(NC(=O)C3CCN(C(=O)CCCCCCCN4Cc5cc6c(cc5C4)C(=O)N(C4CCC(=O)NC4=O)C6=O)CC3)s2)o1 (centres unmarked)
IC50 (TC-71; MTT; 72 h): 0.00852 µM

CONC(=O)Cc1c(C)n(-c2nc3c(c(NCc4ccccc4)n2)CCCN3)c2ccccc12
IC50 (RPMI-8226; ATP luminescence; 72 h): 8 µM

CC(C)(C)NS(=O)(=O)c1cccc(C(=O)N2CC3(CCC4(CC4)CC3)c3cc(NS(C)(=O)=O)ccc32)c1
IC50 (OVCAR-3; 7 days): 0.011 µM

CC(C)(C)c1cnc(CSc2cnc(NC(=O)C3CCN(C(=O)CCCCCCCCCCN4Cc5cc6c(cc5C4)C(=O)N(C4CCC(=O)NC4=O)C6=O)CC3)s2)o1 (centres unmarked)
IC50 (TC-71; MTT; 72 h): 0.0718 µM

O=C(O)c1ccc(NCc2cccc(O)c2)cc1
IC50 (NCI-H69; resazurin; 72 h): > 100 µM

Cc1cc2c(C(N)=O)nccc2n1-c1nc2c(c(NCc3ccccc3)n1)CCCN2
IC50 (RPMI-8226; ATP luminescence; 72 h): 4.9 µM

CC(C)(C)c1cnc(CSc2cnc(NC(=O)C3CCN(C(=O)CCCCCCCCCN4Cc5cc6c(cc5C4)C(=O)N(C4CCC(=O)NC4=O)C6=O)CC3)s2)o1 (centres unmarked)
IC50 (TC-71; MTT; 72 h): 0.0717 µM
